Series [1] concerns Escherichia coli. Description: Antibacterial activity against Escherichia coli K-12 W3110 ATCC 27325 incubated for 16 hrs under shaking condition. The format is functional. The following applies: K-12 substr. W3110 ATCC 27325, 16 h. In short, it runs like this: (§1)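 Broth microdilution (Andrews method) in Iso-sensitest broth. Overnight cultures are adjusted to A650 0.07 (0.5 McFarland) and diluted ten-fold. Compounds come from 5 mM DMSO stocks, 2-fold serially diluted, final 2–100 μM in a 1:1 inoculum:compound mix. Incubation is 37 °C for 16 h with shaking. MIC is the lowest concentration giving complete growth inhibition, read by absorbance; triplicate.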

The nature of series [2]: Cytotoxicity against human HaCaT cells assessed as reduction in cell viability pretreated for 1 hr followed by DMEM addition measured after 24 hrs by alamar blue assay. The format is cell-based. The following applies: read-out: ED50. A digest of the protocol: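 HaCaT keratinocytes are grown in DMEM high glucose with 10% FBS and 1% P/S and seeded at 2x10^4 cells/well 24 h before treatment. Compound dilution series run 2–100 µM (5 mM DMSO stocks) in 50 µL for 1 h, then medium is added for 24 h at 37 °C, 5% CO2. alamarBlue is read after 1 h (Ex 540/Em 620). Triplicate, ≥2 occasions; ED50 from dose-response; amphotericin B positive control.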

Series [3] in a line: Cytotoxicity against human HepG2 cells assessed as reduction in cell viability pretreated for 1 hr followed by DMEM addition measured after 24 hrs by alamar blue assay. The format is cell-based. The following applies: read-out: ED50. In short, it runs like this:
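HepG2 cells are kept in DMEM high glucose with 10% heat-inactivated FBS and 1% P/S at 37 °C, 5% CO2, and seeded at 2x10^4 cells/well one day ahead. They are exposed to compounds (100 to 3 µM, from 5 mM DMSO stocks) in 50 µL for 1 h. Medium is then added and cells incubated 24 h. alamarBlue is read after 2 h (Ex 560/Em 600). Triplicate on ≥2 occasions; ED50 from dose-response; DMSO negative control.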

The test system of series [4] is Pseudomonas aeruginosa. Nature of the series: Antibacterial activity against Pseudomonas aeruginosa PAO1 ATCC 15692 incubated for 16 hrs under shaking condition. The format is functional. The following applies: PAO1 ATCC 15692, 16 h. A digest of the protocol: as §1
For series [5], the system named is Staphylococcus aureus. Description: Antibacterial activity against Staphylococcus aureus 3R7089 strain Oxford/ATCC 9144 incubated for 16 hrs under shaking condition. The settings on record: 3R7089 strain Oxford/ATCC 9144, 16 h. The format is functional. A digest of the protocol: as §1
Series [6] concerns Staphylococcus epidermidis. Description: Antibacterial activity against Staphylococcus epidermidis clinical isolate incubated for 16 hrs under shaking condition. The format is functional. In short, it runs like this: as §1
The nature of series [7]: Selectivity index, ratio of ED50 for human HaCaT cells to MIC for Staphylococcus aureus 3R7089 strain Oxford/ATCC 9144. The format is toxicity. The following applies: read-out: Selectivity Index.
The nature of series [8]: Selectivity index, ratio of ED50 for human HaCaT cells to MIC for Staphylococcus epidermidis clinical isolate. The settings on record: read-out: Selectivity Index. The format is toxicity.
Series [9] is described as follows: Selectivity index, ratio of ED50 for human HepG2 cells to MIC for Staphylococcus aureus 3R7089 strain Oxford/ATCC 9144. The format is toxicity. The following applies: read-out: Selectivity Index.
Series [10] in a line: Selectivity index, ratio of ED50 for human HepG2 cells to MIC for Staphylococcus epidermidis clinical isolate. The format is toxicity. The settings on record: read-out: Selectivity Index.
A short description of series [11]: Selectivity index, ratio of ED50 for human HaCaT cells to MIC for Escherichia coli K-12 W3110 ATCC 27325. The settings on record: read-out: Selectivity Index. The format is toxicity.
Series [12] is described as follows: Selectivity index, ratio of ED50 for human HaCaT cells to MIC for Pseudomonas aeruginosa PAO1 ATCC 15692. The format is toxicity. The following applies: read-out: Selectivity Index.
Series [13] in a line: Selectivity index, ratio of ED50 for human HepG2 cells to MIC for Escherichia coli K-12 W3110 ATCC 27325. The format is toxicity. The settings on record: read-out: Selectivity Index.
Series [14] is described as follows: Selectivity index, ratio of ED50 for human HepG2 cells to MIC for Pseudomonas aeruginosa PAO1 ATCC 15692. The format is toxicity. The settings on record: read-out: Selectivity Index.
Series [15] in a line: Hemolytic activity against human erythrocytes measured after 1 hr. The format is ADME, cell-based, Erythrocyte. The settings on record: read-out: HD50.
Series [16] is described as follows: Cytotoxicity against mouse NIH/3T3 cells by MTS assay. The format is cell-based, NIH3T3. The following applies: read-out: ID50 (the source's name).

Values after ≈ are worked out from the molar mass of the structure shown. Square brackets hold non-standard residues; d marks the D form. Peptide text beside a SMILES is read from it. Gly(N-2-aminoethyl) = NCCNCC(=O)O; Nspe = C[C@H](NCC(=O)O)c1ccccc1; Nphe = O=C(O)CNCc1ccccc1; Nlys = NCCCCNCC(=O)O Where only a bound is given, the exact number is not on record here.

As for `CCCCCNCC(=O)N(CC(=O)N(CC(=O)N(CCCCC)CC(=O)N(CC(=O)N(CC(=O)N(CCCCN)CC(=O)N(CC(=O)N(CC(=O)N(CCCCN)CC(=O)N(CC(=O)N(CC(N)=O)[C@@H](C)c1ccccc1)[C@@H](C)c1ccccc1)C(C)c1ccccc1)[C@@H](C)c1ccccc1)C(C)c1ccccc1)[C@@H](C)c1ccccc1)C(C)c1ccccc1)[C@@H](C)c1ccccc1` (single isomer, unassigned), the MIC is over 100 µM in series [1], over 100 µM in series [4], 2 µM (≈ 3.63 µg/mL) in series [5] and 1 µM (≈ 1.82 µg/mL) in [6]. Moreover, the figures for the CC50 at 24 h in series [2] and in series [3] were 20 µM and 18 µM, respectively. For the same compound, the selectivity ratio in [7] amounted to 10; in series [8] it was 20; in [9], 9; in series [10], 18.

Regarding `NCCCCNCC(=O)N(CC(=O)N(CC(=O)N(CCCCN)CC(=O)N(CC(=O)N(CC(N)=O)Cc1ccccc1)Cc1ccccc1)Cc1ccccc1)Cc1ccccc1` (H-[Nlys][Nphe][Nphe][Nlys][Nphe][Nphe]-NH2), the MIC in series [1], in [4], in series [5] and in [6] was over 100 µM each time. The CC50 at 24 h in [2] and in [3] was over 100 µM in each case. The selectivity ratio in series [11], in series [12], in series [7], in series [8], in series [13] and in series [14] was 1 in each case. In addition, the selectivity ratio in series [9] and in [10] was 1 in each case.

Turning to `CCCCCN(CC(=O)N(CC(=O)N(CC(=O)N(CCCCN)CC(=O)N(CC(=O)N(CC(N)=O)[C@@H](C)c1ccccc1)[C@@H](C)c1ccccc1)C(C)c1ccccc1)[C@@H](C)c1ccccc1)C(=O)CN(C(=O)CN(C(=O)CN(CCCCN)C(=O)CN(C(=O)CN(C(=O)CNCCCCN)[C@@H](C)c1ccccc1)C(C)c1ccccc1)[C@@H](C)c1ccccc1)C(C)c1ccccc1` (single isomer, unassigned), the MIC in [1] was over 100 µM; in series [4], over 100 µM; in series [5], 6 µM (≈ 10.9 µg/mL); in series [6] it was 2 µM (≈ 3.64 µg/mL). The CC50 at 24 h in series [2] stood at 20 µM; in series [3], 22 µM. Besides, the selectivity ratio in [7] worked out at 3; in series [8], 10; in [9], 4; in series [10] it was 11.

As for `N=C(N)NCCCCNCC(=O)N(CC(=O)N(CC(=O)N(CCCCNC(=N)N)CC(=O)N(CC(=O)N(CC(=O)N(CCCCNC(=N)N)CC(=O)N(CC(=O)N(CC(=O)N(CCCCNC(=N)N)CC(=O)N(CC(=O)N(CC(N)=O)Cc1cccc(F)c1)Cc1cccc(F)c1)Cc1cccc(F)c1)Cc1cccc(F)c1)Cc1cccc(F)c1)Cc1cccc(F)c1)Cc1cccc(F)c1)Cc1cccc(F)c1`, the MIC came out at 13 µM (≈ 26.3 µg/mL) in series [1], 13 µM (≈ 26.3 µg/mL) in series [4], 2 µM (≈ 4.04 µg/mL) in [5] and 2 µM (≈ 4.04 µg/mL) in series [6]. Also, the CC50 at 24 h in series [2] came out at 28 µM; in series [3] it was 21 µM. For the same compound, the selectivity ratio was 2 in [11]; 2 in series [12]; 14 in series [7]; 14 in [8]; 2 in series [13]; 2 in series [14]. For the same compound, the selectivity ratio in series [9] and in series [10] was 11 each time.

On to `NCCNCC(=O)N(CC(=O)N(CC(=O)N(CCN)CC(=O)N(CC(=O)N(CC(N)=O)Cc1ccccc1)Cc1ccccc1)Cc1ccccc1)Cc1ccccc1` (H-[Gly(N-2-aminoethyl)][Nphe][Nphe][Gly(N-2-aminoethyl)][Nphe][Nphe]-NH2), for which the MIC in series [1], in series [4], in series [5] and in series [6] was over 100 µM each time. The CC50 at 24 h in series [2] and in series [3] was over 100 µM in each case. The selectivity ratio in series [11], in [12], in series [7], in series [8], in series [13] and in [14] was 1 throughout. The selectivity ratio in [9] and in series [10] was 1 throughout.

As to `CC(c1ccccc1)N(CC(=O)N(CCCCN)CC(=O)N(CC(=O)N(CC(=O)N(CCCCN)CC(=O)N(CC(=O)N(CC(N)=O)[C@@H](C)c1ccccc1)[C@@H](C)c1ccccc1)Cc1ccc(F)cc1)Cc1ccc(F)cc1)C(=O)CN(C(=O)CN(CCCCN)C(=O)CN(Cc1ccc(F)cc1)C(=O)CN(Cc1ccc(F)cc1)C(=O)CNCCCCN)[C@@H](C)c1ccccc1` (single isomer, unassigned), the MIC came to 6 µM (≈ 11 µg/mL) in [1], 50 µM (≈ 91.8 µg/mL) in series [4], 2 µM (≈ 3.67 µg/mL) in series [5] and 1 µM (≈ 1.84 µg/mL) in series [6]. For the same compound, the CC50 at 24 h in [2] is over 100 µM; in [3] it was 55 µM. Besides, the selectivity ratio in series [11] turned out to be 13; in series [12] it was 2; in series [7] it was 50; in series [8], 100; in series [13], 9; in [9], 28. Further, the selectivity ratio in series [10] worked out at 55.

For the compound `C[C@@H](c1ccccc1)N(CC(N)=O)C(=O)CN(C(=O)CN(CCN)C(=O)CN(C(=O)CN(C(=O)CNCCN)[C@@H](C)c1ccccc1)[C@@H](C)c1ccccc1)[C@@H](C)c1ccccc1`, the MIC in series [1], in series [4], in series [5] and in series [6] was over 100 µM throughout. The CC50 at 24 h in series [2] and in series [3] was over 100 µM in each case. For the same compound, the selectivity ratio in series [11], in series [12], in series [7], in series [8], in series [13] and in series [14] was 1 in each case. In addition, the selectivity ratio in series [9] and in [10] was 1 each time.

Take `C[C@@H](c1ccccc1)N(CC(N)=O)C(=O)CN(C(=O)CN(CCCCN)C(=O)CN(C(=O)CN(C(=O)CN(CCCCN)C(=O)CN(C(=O)CN(C(=O)CN(CCCCN)C(=O)CN(C(=O)CN(C(=O)CNCCCCN)[C@@H](C)c1ccccc1)[C@@H](C)c1ccccc1)[C@@H](C)c1ccccc1)[C@@H](C)c1ccccc1)[C@@H](C)c1ccccc1)[C@@H](C)c1ccccc1)[C@@H](C)c1ccccc1` (H-[Nlys][Nspe][Nspe][Nlys][Nspe][Nspe][Nlys][Nspe][Nspe][Nlys][Nspe][Nspe]-NH2): the HC50 at 1 h in series [15] amounted to 100 µM. The CC50 in series [16] stood at 5.1 µM. The selectivity ratio is 10 in [7] and 15 in series [9].

Consider `NCCNCC(=O)N(CC(=O)N(CC(=O)N(CCN)CC(=O)N(CC(=O)N(CC(=O)N(CCN)CC(=O)N(CC(=O)N(CC(N)=O)Cc1ccccc1)Cc1ccccc1)Cc1ccccc1)Cc1ccccc1)Cc1ccccc1)Cc1ccccc1` (H-[Gly(N-2-aminoethyl)][Nphe][Nphe][Gly(N-2-aminoethyl)][Nphe][Nphe][Gly(N-2-aminoethyl)][Nphe][Nphe]-NH2), for which the MIC in [1], in series [4] and in series [6] was over 100 µM each time. Moreover, the CC50 at 24 h in [2] and in [3] was over 100 µM throughout. The selectivity ratio in series [11] turned out to be 1; in series [12], 1; in series [7], 8; in [8], 1; in series [13] it was 1; in [14] it was 1. Further, the selectivity ratio in [9] amounted to 8; in [10], 1.

Source of the values: ChEMBL document CHEMBL4261490, “Exploring the links between peptoid antibacterial activity and toxicity” (Medchemcomm, 2017).
